# Screening data as filed in PubChem BioAssay.
# Rows were chosen to be rich in hits. Some 1.6% of all compounds tested hit in one or more screens of this group.
# VLA-4 inh = inhibition in a human VLA-4 binding assay; VLA-4 expressing cells, ligand binding flow cytometry; inhibition, % (about 7 µM as worked out from the volumes in the protocol); 330,000 compounds, 0.2% hits; AID 2557; in the data active = inhibition above about 50%
# NR2E3 ag-1 = agonists of human nuclear receptor NR2E3; Q9Y5X4; GST-NR2E3/biotin-RetCOR TR-FRET, 1536-well; inhibition of corepressor binding, % at 4.78 µM; 320,000 compounds, 0.12% hits; AID 2300;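 active = percent inhibition above the cutoff of mean plus 3 SD of all tested compounds, set per screening campaign, cut at about 20% in these data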
#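 Material: NR2E3–RetCOR corepressor complex | Quantity: 1.35 nM GST-tagged NR2E3 final | Schedule: 5 h at 4 °C | Replication: Singlicate compound wells | Reagent: RetCOR corepressor, biotinylated, 7 nM | Controls: Biotin wells as high control, 0.6% DMSO wells as low control | Signal: TR-FRET, Eu(K)-anti-GST donor, streptavidin-D2 acceptor, ex 340, em 617/671 nm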
# NR2E3 ag-2 = agonists of human NR2E3 nuclear receptor; Q9Y5X4; inhibition of corepressor binding, % at 3.98 µM; CHO-S Gal4-NCOR/VP16-NR2E3 two-hybrid, luciferase; 360,000 compounds, 0.35% hits;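 active = inhibition above the mean of all tested compounds plus 3 SD, cut at about 70% in these data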;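 also: higher means lower luciferase signal from less NR2E3 corepressor binding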
# PG9 binder = PG9 antibody binding by small molecule; TR-FRET gp120-PG9 antibody binding; 360,000 compounds, 0.43% hits; inhibition, % at 6.7 µM; AID 624416; in the data active = inhibition above about 8.5%
# Rev-erbA mod = modulates human Rev-erb alpha binding to DNA; Rev-erbα–FITC-DNA binding, fluorescence polarization, 90 min; activity, % at 10 µM; 370,000 compounds, 0.79% hits;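 active = activity above about 14%, limit read from the data; passing the limit was not always enough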
# Target sequence (P20393 whole entry, looked up): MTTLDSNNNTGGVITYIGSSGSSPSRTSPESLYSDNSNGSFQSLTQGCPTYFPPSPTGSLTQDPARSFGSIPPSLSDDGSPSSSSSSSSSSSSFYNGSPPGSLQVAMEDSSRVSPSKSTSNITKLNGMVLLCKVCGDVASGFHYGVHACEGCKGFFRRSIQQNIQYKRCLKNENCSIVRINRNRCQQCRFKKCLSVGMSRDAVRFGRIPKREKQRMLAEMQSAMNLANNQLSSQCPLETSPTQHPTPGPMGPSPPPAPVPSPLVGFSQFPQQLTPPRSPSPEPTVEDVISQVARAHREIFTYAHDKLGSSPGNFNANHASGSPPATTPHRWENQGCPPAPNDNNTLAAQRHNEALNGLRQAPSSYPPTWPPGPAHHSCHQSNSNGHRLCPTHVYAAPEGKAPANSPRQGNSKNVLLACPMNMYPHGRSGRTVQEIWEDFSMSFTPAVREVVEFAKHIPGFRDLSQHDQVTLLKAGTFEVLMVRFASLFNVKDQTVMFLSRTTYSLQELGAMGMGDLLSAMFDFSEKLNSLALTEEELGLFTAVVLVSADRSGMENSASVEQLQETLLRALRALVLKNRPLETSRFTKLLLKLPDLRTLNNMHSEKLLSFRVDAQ
# NR1D1 mod conf = confirmation of modulators of human Rev-erb alpha DNA binding | shares compounds with Rev-erbA mod | Rev-erb alpha FITC-DNA binding, fluorescence polarization, 90 min | activation, % at 25 µM | 3,000 compounds, 61% hits;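 active = activation at or above a set limit, or at least 3 SD above the negative control mean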
# RORg DNA counter = counter-screen for Rev-erb alpha modulators: RORgamma DNA binding | shares compounds with Rev-erbA mod | purified RORgamma protein-FITC-DNA binding, fluorescence polarization | IC50, µM | 910 compounds, 8% hits;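 active = Compounds whose fitted half-maximal concentration for disrupting protein-DNA binding is below 10 micromolar; the record names Rev-erb in its text, so the target is in doubt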
# Numbers stand for hits; - = inactive; . = no result shown.
SMILES,VLA-4 inh,NR2E3 ag-1,NR2E3 ag-2,PG9 binder,Rev-erbA mod,NR1D1 mod conf,others
CCC[C@H]1[C@@H](O)CC[C@@]23CCCN2C(=O)CCC[C@@H]13,.,.,.,.,-,.,
COc1cc(OC)c(NC(=O)c2sc3ncn(CC(=O)N4CCN(c5ccccn5)CC4)c(=O)c3c2C)cc1Cl,-,-,-,-,-,.,
COc1ccccc1C(=O)NNC(=O)c1cccc(Cl)c1,-,-,-,-,29.4,-,
CCOCCCNc1nc2c(C)cccn2c(=O)c1/C=C1\SC(=S)N(C(C)CC)C1=O (stereo not drawn),-,-,-,-,23,-,
Cc1oc2c(cc(NS(=O)(=O)c3cccs3)c3ccccc32)c1C(=O)OC(C)C,-,-,-,-,50,72,
Cc1cscc1NC(=O)/C=C/C(=O)O,-,-,-,-,-,.,
CCOC(=O)c1sc(NC(=O)CCc2ccc(OC)cc2)nc1C,-,-,-,-,26.8,-,
O=c1cc(-c2ccccc2Cl)oc2c(NS(=O)(=O)c3cccs3)ccc(O)c12,-,-,-,-,27,33,RORg DNA counter=-
COc1cc(SC)ccc1C(=O)Nc1ccc(Cl)cn1,-,-,-,-,18.5,33.5,RORg DNA counter=-
COc1ccccc1NC(=O)c1sc2ncn(Cc3ccc(C)cc3)c(=O)c2c1C,-,-,-,-,46,-,
CNC[C@H]1OCc2cnnn2CCCC(=O)N([C@@H](C)CO)C[C@@H]1C,.,.,.,-,-,.,
CCCCCCOC(=O)C1=C(C)NC(=O)NC1c1ccc2c(c1)OCO2 (stereo not drawn),-,-,-,-,16.8,-,
Cc1ccc(S(=O)(=O)/N=C2\C=C(Nc3cccc(C(=O)O)c3)C(=O)c3ccccc32)cc1,-,-,-,-,-,.,
CCOC(=O)c1sc(Nc2ccccc2)nc1C,-,-,-,-,-,.,
Cc1sc(NC(=O)Cc2ccc3c(c2)OCO3)nc1-c1ccc2c(c1)CCN2C(=O)c1ccccc1F,-,-,-,-,45,53,
O=C1CCCCC1CCS(=O)(=O)NCc1ccccc1 (stereo not drawn),.,.,.,-,-,.,
CNC(=O)COc1ccccc1C(=O)Nc1ccc2c(c1)oc1ccccc12,-,-,-,-,58,79,RORg DNA counter=-
COc1cccc2oc3cc(C#CC4(O)CCCCC4)ccc3c(=O)c12,-,-,-,-,-,.,
COC(=O)Cn1c(=NC(=O)c2nc3ccccc3s2)sc2cc(S(N)(=O)=O)ccc21,-,-,-,-,39,23,
CCOc1cc2[nH]c(=S)n(CCC(=O)NCc3ccco3)c(=O)c2cc1OCC,-,-,-,-,27.3,-,
O=C1NC(=O)c2c(Br)c(Br)c(Br)c(Br)c21,.,.,-,-,395.4,441.7,RORg DNA counter=7.53
Cc1nc(SCc2nc3c(C)cccc3[nH]2)c2oc3ccccc3c2n1,-,.,-,-,-,.,
Cc1cc(C)n(CCNC(=O)c2cc(COc3ccc4ncccc4c3)on2)n1,-,-,-,-,-,.,
COc1ccc(S(=O)(=O)Nc2c(C)n(C)n(-c3ccccc3)c2=O)c(Cl)c1Cl,-,-,-,-,-,.,
CCCCCCNC(=O)C(C#N)c1nc2ccccc2nc1N1CCCC1 (stereo not drawn),-,-,-,-,-,.,
COC(=O)C1=C(C)NC(=O)CC1c1cccc(OC)c1OC (stereo not drawn),-,-,-,.,-,.,
S=c1[nH]c(-c2ccc(Br)cc2)cn1CCc1ccccc1,-,-,-,-,17.2,28.4,
COc1ccc(CN2CCN(CCc3ccccc3)C(CCO)C2)c(O)c1 (stereo not drawn),-,-,-,-,16,-,
O=C1COc2ccc(C(=O)CSc3nnc(Cc4ccccc4)o3)cc2N1,-,-,-,-,18,21,
Cc1ccc(-n2c(SCC(=O)Nc3ccc(OCc4ccccc4)cc3)nnc2-c2cnccn2)cc1,.,.,.,.,-,.,
